Source: PubChem BioAssay AID2445 (The Scripps Research Institute Molecular Screening Center, 2010)
Among all 320,000 compounds or so, about 200 (0.062%) were called active. Only a selection was taken, and actives are over-represented in it overall. Values without a mark were called inactive.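 How the source made its calls: active means activation above that plate's cutoff, the mean activation of tested compounds plus 3 SD (cut at about 6.6% in these data, passing the limit was not always enough); inactive means the rest.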

These compounds were tested against Oxytocin receptor (Homo sapiens) (UniProt P30559) (assay: enhancers of oxytocin-evoked OXTR calcium signal – fluorescence, CHO-OTR cells, Fluo-8 calcium, primary screen (AID 2445;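 further: 100% uses oxytocin at 75 nM as the full agonist control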)). Conditions: Fluo-8 calcium fluorescence, potentiator mode, at 3 µM, stronger effect = higher value, 0% = oxytocin EC15, 100% = EC100.
Oxytocin receptor (Homo sapiens), sequence (P30559 whole entry, looked up): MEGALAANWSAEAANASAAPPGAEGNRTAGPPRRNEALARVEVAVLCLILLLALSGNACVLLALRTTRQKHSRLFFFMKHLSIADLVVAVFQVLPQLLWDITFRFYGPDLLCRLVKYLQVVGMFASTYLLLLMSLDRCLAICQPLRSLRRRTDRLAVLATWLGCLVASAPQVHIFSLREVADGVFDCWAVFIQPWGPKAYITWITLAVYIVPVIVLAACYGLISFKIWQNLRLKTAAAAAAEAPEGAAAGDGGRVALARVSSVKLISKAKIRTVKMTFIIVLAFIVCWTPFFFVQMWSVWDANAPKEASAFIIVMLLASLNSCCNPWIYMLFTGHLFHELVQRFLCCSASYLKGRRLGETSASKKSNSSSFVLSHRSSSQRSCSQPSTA
Outline: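 System: human OTR in CHO cells; Also added: sub-maximal oxytocin, roughly EC15; Timing: compound 6 min at room temperature before oxytocin, 100 s read; Technique: Fluo-8 intracellular calcium fluorescence, ex 470-495, em 515-575 nm; Controls: oxytocin EC15 low and EC100 high; Replication: singlicate.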

SMILES | activation
Cc1ccc(CNS(=O)(=O)c2ccc3c(c2)N(C)CCO3)cc1 | -5.63%
Cc1noc(C)c1NC(=O)Nc1ccc2c(c1)C(=O)N([C@H](C)CO)C[C@H](C)[C@@H](CN(C)C(=O)Nc1ccccc1)O2 | -1.66%
Cc1ccc2c(c1)C(O)(CC(=O)c1cccc(-n3cccc3)c1)C(=O)N2 (stereo not drawn) | -5.12%
Cc1cc(C(=O)OCC(=O)Nc2ccccc2Cl)c(C)o1 | 1.55%
Cc1ccc(CS(=O)(=O)CCC(=O)NC2CC2)cc1 | 0.82%
c1ccc(-c2cn3c(n2)CCc2ccc4cccnc4c2-3)cc1 | 0.09%
CCCCCCNS(=O)(=O)c1ccccc1Br | -3.1%
COCCCNC(=O)CSc1nc2ccc(N3CCOCC3)cc2c(=O)n1CCc1ccccc1 | -1.26%
O=C(Cn1cc(C(F)(F)F)ccc1=O)Nc1ccc2c(c1)OCCO2 | 2.63%
CCOC(=O)[C@H]1[C@H]2COc3cc(OC)ccc3[C@@H]2N2C(=O)N(c3ccc(Br)cc3)C(=O)[C@@]12C | -10.7%
Cc1ccc2nc(NC(=O)C3CSC4(C)CCC(=O)N34)sc2c1 (stereo not drawn) | -1.9%
COc1ccc([C@H]2[C@H](C(C)=O)N3N=Cc4ccccc4C3C23C(=O)OC(C)(C)OC3=O)cc1 (stereo partly drawn) | -5.56%
Cc1ccc(NC(=O)COc2coc(CN3CCc4ccccc4C3)cc2=O)cc1Cl | -8.11%
CCOc1ccc(-c2c(C)n([O-])c3c([n+]2=O)CCCC3)cc1 | -2.39%
CN(Cc1ccccc1Cl)C(=O)C1CCC(=O)N(CCc2cccc(F)c2)C1 (stereo not drawn) | 5.76%
COC(=O)c1ccc(C2CC(=O)Nc3cc(OC)c(OC)cc32)cc1 (stereo not drawn) | -2.55%
COCCn1c(CN(Cc2ccccc2)Cc2ccccc2)nc2c1c(=O)n(C)c(=O)n2C | 6.98% (active)
O=C(COc1ncnc2c(Cl)cc(Cl)cc12)N1CCN(S(=O)(=O)c2ccccc2)CC1 | -0.15%
O=C(Oc1ccc(-c2nnco2)cc1)c1ccc(F)c(S(=O)(=O)N2CCOCC2)c1 | -5.86%

SMILES | activation
CCCCCCSc1ccc([C@@H]2[C@@H]3C(=O)N(CC)C(=O)[C@@H]3[C@]3(C(=O)OC)CCCCN23)cc1OC | -12.2%
O=C(CSc1n[nH]c(-c2cccnc2)n1)Nc1ccc(Cl)cc1 | -11%
NC(=O)C1CC(=O)N(c2ccc(OCC(=O)NCc3ccccc3)cc2)C1 (stereo not drawn) | 2.9%
Cn1c(=O)c2sccc2n(Cc2ccc(Br)cc2)c1=O | -7.63%
Cc1ccc(-c2nnc(-n3nnc4ccccc43)c3ccccc23)cc1 | -11.2%
CC(C)Oc1ccccc1C(=O)NC(CO)C(=O)O (stereo not drawn) | 7%
COc1ccc(C[C@H]2CN3C(=NC[C@H]3C)N2CCNC(=O)CCC2CCCCC2)cc1 | 3.05%
CCOc1ccccc1NC(=O)CCc1nnc2ccc(NCc3ccco3)nn12 | 0.12%
Cc1ccc(OCc2nnc(SC3CCc4ccccc4C3=O)n2C)cc1 (stereo not drawn) | -7.17%
CC1CN(CC(=O)NC(C)c2ccccc2)CC(C)O1 (stereo not drawn) | -2.73%
O=C1CCCc2nn(-c3ccccc3)nc21 | -20.3%
O=C(Nn1cc(C(=O)N2CCN(c3ccccc3F)CC2)c2ccccc2c1=O)c1cnccn1 | -16.9%
Brc1ccc(-c2n(-c3ccccn3)c3ccccc3[n+]2-c2ccccn2)cc1 | -4.84%
COC(=O)C1(C)CC1(c1ccccc1)c1ccccc1 (stereo not drawn) | -14.7%
CC(C)N(Cc1ccccc1)C(=O)COC(=O)c1cnccn1 | -12.7%
COc1ccccc1CSc1ncc(-c2ccc([N+](=O)[O-])cc2)[nH]1 | -15.7%
Cc1cc(C)cc(N(CC(=O)NC2CCCC2)C(=O)CCC(=O)Nc2cc(C)on2)c1 | -12.7%
Cc1ccc(S(=O)(=O)NCC2CCC(C(=O)N3CCOCC3)CC2)cc1 (stereo not drawn) | -11.8%
COC(=O)CSc1snnc1-c1ccc(Cl)c(Cl)c1 | -15.7%
